Screening results deposited in PubChem BioAssay by several laboratories.
OX1R antag-1: OX1R (HCRTR1) antagonists, primary screen, fluorescence, CHO/OX1R cells, Fluo-8 calcium, orexin A; Orexin/Hypocretin receptor type 1 (Homo sapiens), O43613; Fluo-8 calcium fluorescence; inhibition, % at 5 µM; actives 0.43% (n = 330,000);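 active = inhibition above its plate's threshold, mean inhibition of all tested compounds on the plate plus 3 SD, cut at about 37% in these data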;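 also: 0% = orexin A challenge wells and 100% = SB-334867-A antagonist wells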
TAAR1 antagonist: human TAAR1 antagonists, primary screen, Fluo-8 calcium fluorescence, CHO RD-HGA16 cells; Trace amine-associated receptor 1 (Homo sapiens), Q96RJ0; antagonist; inhibition, % at 3 µM; actives 1.5% (n = 360,000); AID 624466, 2012;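 active = inhibition above a per-plate cutoff, the mean inhibition of test compounds on that plate plus 3 SD, cut at about 49% in these data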;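 also: 0% = DMSO plus EC80 beta-PEA response and 100% = DMSO alone without agonist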
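Material: CHO RD-HGA16 cells bearing hTAAR1; compound dosing: one-point dosing, 3 µM nominal final; schedule: dye loading 75 min at 37 °C, then 30 min room temperature; measured by: calcium fluorescence with Fluo-8; control set: vehicle and agonist controls; replication: n of 1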
OX1R antag-2: antagonists of human orexin 1 receptor (OX1R); actives 1.8% (n = 330,000); OX1R-expressing cells, FRET antagonist read-out; inhibition, % at 6.6 µM; in the data active = inhibition mostly above about 38%, no sharp cut-off; inactive = mostly below about 40%;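 also: 0% = agonist challenge alone and 100% = reference antagonist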
TAAR1 ag: human TAAR1 agonists, primary screen, Fluo-8 calcium fluorescence, CHO RD-HGA16 cells | actives 0.99% (n = 360,000) | Trace amine-associated receptor 1 (Homo sapiens), Q96RJ0 | activation, % at 3 µM | vehicle wells 0%, saturating PEA agonist 100% | AID 624467, 2012;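 active = activation above the mean activation of all test compounds in the run plus 3 SD, cut at about 38% in these data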
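Signal – calcium-sensitive Fluo-8 signal, excitation 470-495, emission 515-575 nm · System – RD-HGA16 (CHO) cells co-expressing Gα16 and hTAAR1 · Incubation – 17-24 h seeding, 75 min 37 °C dye, 30 min RT · Compound dosing – 3 µM single concentration · Repeats – no replicates (n 1)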
CHO parental Ca: ATP-evoked calcium signal inhibitors, parental CHO, primary screen, counter-screen for OX1R antagonist project, cell-based, fluorescence, Fluo-8 calcium dye. parental CHO-K1, ATP-induced calcium, Fluo-8 fluorescence. inhibition, % at 5.6 µM. actives 0.63% (n = 330,000). AID 463079, 2010;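 active = inhibition above that plate's mean sample inhibition plus 3 SD, cut at about 26% in these data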;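 also: 0% = ATP-challenged DMSO wells and 100% = DMSO wells without ATP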
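test system = CHO parental line | reagent = ATP stimulus | measured by = intracellular calcium via Fluo-8 no-wash fluorescent dye | control set = ATP and no-ATP DMSO wells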
NTR1 agonist: agonists of human NTR1, primary screen, imaging, U2OS cells, beta-arrestin-GFP, high content. actives 0.17% (n = 330,000). Neurotensin receptor type 1 (Homo sapiens), P30989. NTR1-U2OS beta-arrestin-GFP spot imaging, agonist mode. activation, % at 20 µM;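 active = activation at or above 40% of the spot to cytoplasm intensity ratio, with at least 20 cells analyzed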;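 also: 0% = DMSO without peptide and 100% = 100 nM NTR1 peptide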
Target sequence (P30989 whole entry, looked up): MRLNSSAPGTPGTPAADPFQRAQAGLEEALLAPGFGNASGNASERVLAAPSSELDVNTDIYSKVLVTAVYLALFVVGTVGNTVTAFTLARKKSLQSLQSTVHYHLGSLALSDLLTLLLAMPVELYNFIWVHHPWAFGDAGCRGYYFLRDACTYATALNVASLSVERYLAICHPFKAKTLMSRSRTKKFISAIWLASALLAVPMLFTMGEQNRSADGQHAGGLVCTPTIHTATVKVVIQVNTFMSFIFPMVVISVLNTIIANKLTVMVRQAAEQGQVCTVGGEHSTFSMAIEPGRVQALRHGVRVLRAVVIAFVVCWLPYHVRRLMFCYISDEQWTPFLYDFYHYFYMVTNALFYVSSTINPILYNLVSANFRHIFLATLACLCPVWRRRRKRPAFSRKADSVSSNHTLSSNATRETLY
The depositor's hits bear a star; / = no result shown. Most compounds without a hit are left out; they make up all but 4% or so of the library.

SMILES	OX1R antag-1	TAAR1 antagonist	OX1R antag-2	TAAR1 ag	CHO parental Ca	NTR1 agonist
Cc1cccc(-c2ocnc2C(=O)Nc2ccccc2NC(=O)c2ccccn2)c1	-26	18	66*	-2	-12	1
O=C(Nc1cccc(Cl)c1)Nc1ccccc1-n1ccnc1	-8	24	3	26	-6	0
Cc1ccc(/C=C2/NC(=O)N(Cc3ccccc3)C2=O)s1	20	35	2	40*	21	3
CC1=C(C(=O)Nc2ccc(CC(=O)NCc3ccc(OC(C)C)cc3)cc2)SCCO1	-22	-59	3	0	-19	-1
O=[N+]([O-])c1cccnc1S(=O)(=O)c1ccccc1	10	-1	34	0	21	17
CCOC(=O)N(C)[C@H]1C[C@H]2c3[nH]c4ccccc4c3CCN2C(=O)[C@H]1[C@H](C)O	/	-19	/	3	/	/
CN(CC(=O)Nc1ccc(Cl)cc1)C(=O)CNC(=O)Cc1cccc2ccccc12	-3	-5	6	4	-28	2
O=C(CSc1nnc(-c2ccccc2)n1Cc1ccco1)Nc1ccc2c(c1)OCCO2	-14	7	48*	7	-10	-1
Cc1cccc(N2CCN(C(=O)Cn3sc4nc(C)cc(C)c4c3=O)CC2C)c1 (stereo not given)	40	/	5	/	36*	9
O=C(O)C1CCN(C(=O)c2ccccc2Cl)CC1	-15	1	11	6	-12	0
N#Cc1c(N)nc2c(c1-c1ccccc1)CCCC2	-16	-16	7	41*	-10	-2
CC(C)Oc1cc(F)ccc1-c1cc(C(=O)Nc2cccc(C(F)(F)F)c2)[nH]n1	/	55*	/	1	/	/
COc1ccccc1-c1nnc(SCC(=O)N2CCCC2)o1	-8	-9	6	3	9	2
COC(=O)[C@]12C[C@H](CC(=O)N3CCN(C(=O)c4ccco4)CC3)C(=O)N(Cc3ccccc3)C1=C[C@H](C(C)(C)C)O[C@@H]2C	/	-29	/	2	/	/
Clc1ccc(CN2CCC(c3nc4ccc(Cl)cc4[nH]3)CC2)cc1	-26	0	20	29	-23	8
CCc1ccc(Nc2nnc(SCC(=O)c3c(N)n(C4CC4)c(=O)[nH]c3=O)s2)cc1	-17	2	6	8	-16	8
Cc1cccc(-n2ccc(=O)c(C(=O)Nc3ccc(S(=O)(=O)N4CCOCC4)cc3)n2)c1	-13	2	-1	1	-4	1
CCOCCCNC(=O)C1CCC(CNS(=O)(=O)c2cccc3nsnc23)CC1 (stereo not given)	-12	7	53*	7	-7	-1
CC1(CCc2ccc3c(c2)OCO3)NC(=O)c2ccccc2N1 (stereo not given)	-4	2	17	2	2	0
CC(=O)Nc1ccccc1OCC(=O)c1cc(C)n(Cc2cccs2)c1C	55*	32	45	24	48*	0
Cc1ccc(OCCNS(=O)(=O)c2ccc(N3CCCC3=O)cc2)cc1C	34	-15	35*	8	9	1
COC(=O)CS(=O)(=O)c1ccc(C)cc1	-3	-4	1	6	-18	0
Fc1ccc(Nc2nnc(C(F)(F)F)s2)cc1Cl	22	-10	56*	1	40*	6
COc1ccc(-c2ccc(C(=O)Nc3ccc(Cl)cc3)c3occc23)c(C)c1	/	5	/	1	/	/
COc1ccc(CNc2ncnc3c2[nH]c2cc(OC)c(OC)cc23)cc1	-3	-6	4	2	14	0
SMILES	OX1R antag-1	TAAR1 antagonist	OX1R antag-2	TAAR1 ag	CHO parental Ca	NTR1 agonist
COc1cccc(C(=O)Nc2nc(-c3ccc(S(=O)(=O)N4CCOCC4)cc3)cs2)c1	-15	50*	29	21	12	4
O=C(O)c1[nH]c2ccc(Cl)cc2c1CC(=O)N1CCN(c2ccccc2)CC1	12	-7	19	10	44*	-1
O=C(COC(=O)c1n[nH]c2ccccc12)NC(=O)NC1CCCCC1	-35	-7	24	44*	-9	7
CC(NC(=O)C12CC3CC(CC(O)(C3)C1)C2)c1ccccc1 (stereo not given)	6	5	2	4	3	1
CCN(C[C@H]1N[C@@](CC)(C(=O)OC)[C@H]2C(=O)N(Cc3ccccc3)C(=O)[C@@H]12)C(=O)c1ccc(C)cc1	-14	50*	9	11	-19	1
O=C(Nc1ccc(Cl)cc1Cl)c1cc2ccccc2o1	-12	-5	1	2	-6	4
COc1ccc(-c2cc(C(=O)NCC3CCCO3)c3ccccc3n2)cc1 (stereo not given)	-23	11	26	8	-22	0
Cc1ccc(C(=O)CSc2nc3ccccc3c(=O)[nH]2)cc1C	-8	20	48*	3	-29	4
O=C(NCc1cc(C(F)(F)F)cc(C(F)(F)F)c1)C1CC(c2ccc(C(F)(F)F)cc2)=NO1 (stereo not given)	-29	4	33	6	-11	3
CCc1ccccc1NC(=O)CNC(=O)c1cc(C2CC2)nc2c1cnn2C(C)C	9	10	38*	2	-17	0
O=C(COc1ccccc1C(=O)O)Nc1nc2ccc([N+](=O)[O-])cc2s1	37	-7	59*	8	42*	8
CCCNC(=O)c1ccc(-c2nc3ccccc3s2)s1	9	13	61*	2	-9	3
COc1cc(S(=O)(=O)N2CCOCC2)ccc1NC(=O)COC(=O)C12CC3CC(CC(C3)C1)C2	-2	-19	13	6	-16	3
O=C(NCCc1cccs1)C1CC(c2c(Cl)cccc2Cl)=NO1 (stereo not given)	-34	13	24	47*	-13	1
O=C(COc1cccc(F)c1)N[C@@H](Cc1ccccc1)c1nc2ccccc2[nH]1	12	-2	61*	5	-12	2
COc1ccc2nc(N(Cc3ccccc3)C(=O)CCNC(C)=O)sc2c1	-2	-13	38	0	-12	-1
Clc1ccc(-n2ncc3c(NCc4ccco4)ncnc32)cc1	-20	-10	22	6	-20	-2
CCOC(=O)N(C)C[C@@H]1OCc2cn(nn2)CCCC(=O)N([C@H](C)CO)C[C@H]1C	/	1	/	1	/	/
O=[N+]([O-])c1cccnc1N1CCN(Cc2ccc3c(c2)OCO3)CC1	-23	-5	12	0	-11	-1
